The data set is described as follows: Toxicity liver stage against HepG2, at 10uM. Further details: test concentration 10 uM, cell line HepG2-A16-CD81EGFP. The conditions noted are these: human, HepG2-A16-CD81EGFP cells; read-out: INHIBITION
In kind it is cell-based. In outline:
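Uninfected HepG2-A16-CD81EGFP cells, 3 × 10^3 per well, 1536-well, plated on prespotted compound at 10 μM final, parasite-free screening media added to match infected plates; puromycin 10 μM positive, DMSO 0.5% negative; run in parallel with 48 h PbLuc assay at 37 °C, 5% CO2; viability by CellTiter-Glo luminescence, normalized to controls.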

Turning to `CC1(C)CN(C(=O)c2cnc(-c3ccccn3)nc2)CC[C@]1(C)O`, the cytotoxicity at 10 µM was -2.52%.

Take `Cc1ccc(C(=O)N2C[C@H]3CCC[C@@]3(COc3ccccn3)C2)nc1`: the cytotoxicity at 10 µM was -2.23%.

As for `Cc1nc(C2CCNC2)nc2c1CCC(=O)N2CC(C)C` (configuration not stated), the cytotoxicity at 10 µM was 2.04%.

For the compound `CNC(=O)c1ccc(CNC(=O)c2ccc(Cl)cc2F)cc1`, the cytotoxicity at 10 µM is 5.66%.

With `CC(C)c1nnc2n1CCN(C(=O)CN1Cc3ccccc3C1=O)C2`, the cytotoxicity at 10 µM is -1.81%.

On to `COc1cc(-c2cnnc(NCC3CC3)n2)cc(OC)c1OC`, for which the cytotoxicity at 10 µM turned out to be 8.11%.

As to `CCN1CCN(C(C)CNC(=O)Nc2cnn(CC)c2)CC1` (configuration not stated), the cytotoxicity at 10 µM is -12.9%.

With `CCSc1cncc(NCc2ccc(N3CCNC(=O)C3)cc2)n1`, the cytotoxicity at 10 µM stood at 15.7%.

For `COc1cc2c(cc1OC)S(=O)(=O)N(Cc1cc(C)on1)C2=O`, the cytotoxicity at 10 µM was 11.3%.

Consider `OCCCN1CCOC(c2ccc(F)cc2)C1` (configuration not stated), for which the cytotoxicity at 10 µM was -7.09%.

As to `CCc1nc(CN(C)Cc2nnc(-c3cccs3)o2)cs1`, the cytotoxicity at 10 µM was determined as 6.37%.

On to `Cc1sc2c(C3CCNCC3)nc(Nc3cccc(F)c3)n2c1C`, for which the cytotoxicity at 10 µM is -0.775%.

As to `Cc1cc(C)n(-c2ccc(C(=O)NCc3cncn3CC(C)C)cc2)n1`, the cytotoxicity at 10 µM is -4.04%.

With `Cc1csc(C2CCCCN2C(=O)CCCn2cncn2)n1` (configuration not stated), the cytotoxicity at 10 µM is -8.23%.

As for `NC(=O)C1CN(Cc2c[nH]cn2)CCN(C2CCOCC2)C1` (configuration not stated), the cytotoxicity at 10 µM worked out at 3.83%.

`COCCn1/c(=N\C(=O)CN(C)S(C)(=O)=O)sc2cccc(F)c21`: the cytotoxicity at 10 µM was -11.5%.

On to `CCOC(=O)C1CN(S(=O)(=O)C2CC2)Cc2ncn(CC)c21` (configuration not stated), for which the cytotoxicity at 10 µM is 6.71%.

Regarding `Cc1csc(CCNC(=O)C2CCCN(C3CCOCC3)C2)n1` (configuration not stated), the cytotoxicity at 10 µM amounted to 3.01%.

As to `CN1CCN2CCN(C(=O)c3cc4ncc(CCO)cn4n3)CC2C1` (configuration not stated), the cytotoxicity at 10 µM was 6.99%.

On to `Cc1nnc(CCNC(=O)C(c2ccc(F)cc2)N(C)C)[nH]1` (configuration not stated), for which the cytotoxicity at 10 µM is -5.96%.

With `Cc1cc(NC(=O)Cc2ccc3c(c2)OCO3)n(C)n1`, the cytotoxicity at 10 µM is 10.1%.

As to `O=C1CN(C(=O)c2cc3c(F)cc(Br)cc3[nH]2)CCN1`, the cytotoxicity at 10 µM was 0.0723%.

For `O=C(c1cccnc1)N1Cc2[nH]nc(COCCO)c2C1`, the cytotoxicity at 10 µM turned out to be 13.3%.

As to `C=C(C)COc1cccc(CNC(CC)c2ccnn2C)c1` (configuration not stated), the cytotoxicity at 10 µM was -4.21%.

As for `Cc1ccccc1NC(=O)NCCn1nc(C(F)(F)F)n(C)c1=O`, the cytotoxicity at 10 µM is -1.68%.

Regarding `CN(CCn1cccn1)S(=O)(=O)c1cccc(Cl)c1C#N`, the cytotoxicity at 10 µM amounted to 3.45%.

With `c1ccc(CN2CCc3c(CNc4nccs4)n[nH]c3C2)nc1`, the cytotoxicity at 10 µM was -7.04%.

On to `NCC1CCCCN1C(=O)Cc1cccc(Cl)c1` (configuration not stated), for which the cytotoxicity at 10 µM is -5.36%.

`Cc1nc(C(=O)N2CCCCC2)nn1-c1ccccc1Cl`: the cytotoxicity at 10 µM is -6.46%.

Turning to `CC(C)Cc1cc(C(=O)NCC(O)c2ccc(F)cc2)n(C)n1` (configuration not stated), the cytotoxicity at 10 µM was -2.96%.

As to `CN1C(=O)C2(CCN(Cc3cccnc3)CC2)c2cccc(F)c21`, the cytotoxicity at 10 µM turned out to be 6.77%.

On to `CCSc1ncc(-c2cc(C3CCC3)nc(N)c2C#N)cn1`, for which the cytotoxicity at 10 µM was determined as 6.67%.

Take `Nc1c(C(=O)C2CCCN(C(=O)C3CC3)C2)cnn1-c1ccc(F)cc1` (configuration not stated): the cytotoxicity at 10 µM amounted to 6.12%.

`O=C(NCCN1CCCCC1)c1cccc(Cl)c1Cl`: the cytotoxicity at 10 µM was 6.04%.

Regarding `Cc1nc(CN[C@H]2CCCN(C(=O)OC(C)(C)C)C2)cs1`, the cytotoxicity at 10 µM amounted to 0.577%.

Regarding `O=C(Cn1cc(C(=O)O)ccc1=O)Nc1cc(F)ccc1F`, the cytotoxicity at 10 µM is 0.687%.

Consider `CCOc1ncccc1CNC(=O)NC(C)Cn1cccn1` (configuration not stated), for which the cytotoxicity at 10 µM was -15.7%.

In the case of `CC(C)OCCN1CCN(C(=O)c2cccc(CC#N)c2)CC1`, the cytotoxicity at 10 µM turned out to be 0.119%.

Consider `CN1CCOC(C)(C(=O)N2CCSCC2)C1` (configuration not stated), for which the cytotoxicity at 10 µM was -9.71%.

As for `O=C(CC1CCc2ccccc21)NCCSc1ccccn1` (configuration not stated), the cytotoxicity at 10 µM is -0.214%.

For `O=C(NCCSC1CCCC1)c1cnccn1`, the cytotoxicity at 10 µM was -0.95%.

Consider `CCCC(=O)Nc1cccc([C@H]2C[C@@H](NC(C)=O)CCO2)c1`, for which the cytotoxicity at 10 µM turned out to be 5.09%.

Consider `COCc1n[nH]/c(=N/C(=O)COc2cnc(C)cc2O)s1`, for which the cytotoxicity at 10 µM turned out to be 5.84%.

On to `O=C(CCc1ccccn1)N1CCN(C(=O)CC2CCCCC2)CC1`, for which the cytotoxicity at 10 µM was -1.8%.

With `CCN1CCN(C2CCN(Cc3nc(CCOC)no3)CC2)C1=O`, the cytotoxicity at 10 µM is -9.44%.

Regarding `CCN1CCN(c2ccc(CNC(=O)c3ccccc3F)cn2)CC1`, the cytotoxicity at 10 µM was -16.4%.

Regarding `CCN(CC)c1nc2sc(C(=O)NCC(=O)OC)cc2s1`, the cytotoxicity at 10 µM turned out to be 1.05%.

As to `O=c1c2sccc2nc2n1CCN(Cc1ccccc1C(F)(F)F)CC2`, the cytotoxicity at 10 µM is -9.31%.

On to `CC(=O)N1CC(=O)N(c2cnn(C)c2)CC12CCN(Cc1nccs1)C2` (configuration not stated), for which the cytotoxicity at 10 µM came out at 6.03%.

In the case of `COCC(Nc1ncnc2sc(C(=O)O)c(C)c12)c1ccnn1C` (configuration not stated), the cytotoxicity at 10 µM was -18.7%.

Turning to `Cc1cc(N(Cc2ccon2)S(C)(=O)=O)ccc1Br`, the cytotoxicity at 10 µM was found to be 4.51%.

Consider `CN1CC(=O)N(c2ccccc2)CC12CCN(Cc1cccnc1)C2` (configuration not stated), for which the cytotoxicity at 10 µM was -2.09%.

In the case of `Cc1ccc(N2CCCC(c3[nH]ncc3-c3ccccc3)C2)nn1` (configuration not stated), the cytotoxicity at 10 µM was found to be 2.51%.

Regarding `O=C(c1cnccn1)N1CCc2onc(CN3CCOCC3)c2C1`, the cytotoxicity at 10 µM was 9.47%.

Take `CC(C)(C)S(=O)(=O)c1ccc(N2CCC(n3ccnc3)CC2)cn1`: the cytotoxicity at 10 µM was -6.62%.

For the compound `COc1cc2nc(C)n(CC(=O)O)c(=O)c2cc1OC`, the cytotoxicity at 10 µM was 5.68%.

Consider `Cn1cccc1C(=O)NC(C)(C(N)=O)c1cccc(C(F)(F)F)c1` (configuration not stated), for which the cytotoxicity at 10 µM is 3.61%.

In the case of `CN(Cc1cccnc1)[C@@H]1CN(C(=O)c2ccco2)[C@@H]2CCCO[C@H]12`, the cytotoxicity at 10 µM was -108%.

Turning to `O=C(NS(=O)(=O)Cc1ccc(F)cc1)C1CCOc2ccccc21` (configuration not stated), the cytotoxicity at 10 µM is -3.22%.

For the compound `Cc1cccnc1NCCNC(=O)c1cnc(-c2cccs2)nc1O`, the cytotoxicity at 10 µM was 4.62%.

For `COCCC(Cc1cccc(Br)c1)C(=O)N(C)C` (configuration not stated), the cytotoxicity at 10 µM stood at 13%.

Turning to `CN(C)CCNC(=O)c1ccc(OC2CCN(CC3CC3)CC2)c(Cl)c1`, the cytotoxicity at 10 µM was -6.26%.

For `NC(=O)C1CCN(C(=O)c2ccccc2OCc2ccccc2Cl)CC1`, the cytotoxicity at 10 µM was -9.4%.

Turning to `O=C(COc1ccccc1)NCC1CCN(Cc2ccsc2)CC1`, the cytotoxicity at 10 µM is -4.59%.

Regarding `O=C(O)c1ccnc(SCC(F)(F)F)c1`, the cytotoxicity at 10 µM was -17.6%.

Regarding `Cn1cc(CCNC(=O)CCc2ccc3c(c2)OCO3)cn1`, the cytotoxicity at 10 µM was -7.15%.

With `O=C(CCCNCc1ccccc1)N1CCCn2cncc2C1`, the cytotoxicity at 10 µM is -3.32%.

`Cc1ccc(C(=O)N2C[C@H]3CN(Cc4csc(C)n4)C[C@H]3C2)cn1`: the cytotoxicity at 10 µM is -143%.

Regarding `CN(C)CCN(Cc1ccc(Cl)cc1)C(=O)c1cc[nH]n1`, the cytotoxicity at 10 µM is 5.65%.

In the case of `CN(C)S(=O)(=O)N(Cc1cscn1)c1ccccc1`, the cytotoxicity at 10 µM is -3.91%.

As to `CC1CCN(S(=O)(=O)c2cccn(CC(=O)NC3CCCC3)c2=O)CC1`, the cytotoxicity at 10 µM is -14.6%.

For `CNC(=O)C1(Cc2cc(C(C)C)no2)CCN(Cc2cccnc2)C1` (configuration not stated), the cytotoxicity at 10 µM is 4.61%.

Regarding `CCc1ncc(CN2CCN(CCOC)CC2)cn1`, the cytotoxicity at 10 µM is -21.7%.

With `O=C(NC1CC1)N1CC[C@H]2[C@H]1CCN2c1ncccn1`, the cytotoxicity at 10 µM worked out at 3.08%.

In the case of `CCOC(=O)N1[C@@H](c2ccco2)[C@@H](CO)C[C@]12CCCCNC2=O`, the cytotoxicity at 10 µM is 0.644%.

`CCc1c(O)nc(SCC(=O)c2ccccc2)n(-c2ccccc2)c1=O`: the cytotoxicity at 10 µM is 3.19%.

On to `CCc1nc(NS(=O)(=O)c2cc(C)cc(F)c2)no1`, for which the cytotoxicity at 10 µM is 2.31%.

With `CC(C)(NCc1ccc(C#N)cc1)c1ccc2c(c1)OCO2`, the cytotoxicity at 10 µM was found to be 2.3%.

Take `CCc1n[nH]c(C2CN(C(=O)CCCn3cccn3)CCO2)n1` (configuration not stated): the cytotoxicity at 10 µM is -6.69%.

For the compound `COc1ccc(CC(=O)N2CCC(c3nnc4n3CCC4)CC2)cc1F`, the cytotoxicity at 10 µM was -1.65%.

As to `Cc1nc(C)n(CC2CCCN2Cc2nc(C3CC3)no2)n1` (configuration not stated), the cytotoxicity at 10 µM was -12.5%.

Consider `O=C(Cn1cc(C(=O)O)cn1)Nc1c(Cl)cccc1Cl`, for which the cytotoxicity at 10 µM came out at 1.57%.

Regarding `c1ncn(CC2CCCN(Cc3noc(C4CC4)n3)C2)n1` (configuration not stated), the cytotoxicity at 10 µM is 0.428%.

With `COCCNC(=O)Cn1nc(C(C)C)c2cnn(C(C)(C)C)c2c1=O`, the cytotoxicity at 10 µM was -21.9%.

Regarding `CC(C)N1C(=O)CC(N2CCN(c3ccc(F)cc3)CC2)C1=O` (configuration not stated), the cytotoxicity at 10 µM is 8.44%.

For the compound `N#CC1CCN(C(=O)NCCc2ccc(Cl)s2)CC1`, the cytotoxicity at 10 µM was -16.1%.

`COCc1n[nH]/c(=N\C(=O)c2c3c(nc4onc(C)c24)CCC3)s1`: the cytotoxicity at 10 µM was -4.41%.

Take `CCOc1ccccc1CNC(=O)c1cnn(CC)c1C(F)(F)F`: the cytotoxicity at 10 µM is 3.67%.

For the compound `CN(C)Cc1csc(-c2nccn2Cc2ccc(C(=O)O)cc2)c1`, the cytotoxicity at 10 µM is -1.3%.

Consider `Cc1cccc(CNC(=O)CC2CCN(S(C)(=O)=O)CC2)n1`, for which the cytotoxicity at 10 µM was -1.57%.

`O=C(CSc1ccc2c(c1)OCCO2)NS(=O)(=O)c1ccccc1Br`: the cytotoxicity at 10 µM is -4.62%.

On to `CC(C)[C@@H]1CN(C2CCN(Cc3ccccc3)CC2)C[C@H]1NS(C)(=O)=O`, for which the cytotoxicity at 10 µM was -10.7%.

For `O=C(c1cccs1)N1CCCC2(COCCN(c3cccnc3)C2)C1` (configuration not stated), the cytotoxicity at 10 µM is -70.3%.

As to `Cc1nc(CN2CCN(C(=O)CC(C)(C)c3ccccc3)CC2)no1`, the cytotoxicity at 10 µM is -1.96%.

With `CCOCC1COCCC12CCN(C(=O)C1=CCCC1)CC2` (configuration not stated), the cytotoxicity at 10 µM was -2.35%.

Consider `Cc1ccc(CN2CC(O)CN(C(=O)OCC(C)C)CC2=O)cc1` (configuration not stated), for which the cytotoxicity at 10 µM was -3.09%.

Regarding `CCn1nc(C)cc1C(=O)NCc1nc(C)no1`, the cytotoxicity at 10 µM stood at 0.304%.

These data come from ChEMBL document CHEMBL4513216, “Probing the Open Global Health Chemical Diversity Library for Multistage-Active Starting Points for Next-Generation Antimalarials” (ACS Infect Dis, 2020).
